Measurements published in PubChem BioAssay AID463076 (The Scripps Research Institute Molecular Screening Center, 2010).
pIC50: −log10 of the molar value. Active and inactive are the calls of the source.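 Rule for the calls: active = compounds blocking FLT3 kinase activity with IC50 at or below 1000 nM; inactive = IC50 above 1000 nM.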

Target: Receptor-type tyrosine-protein kinase FLT3 (Homo sapiens) (UniProt P36888)
Assay: inhibitors of human FLT3 tyrosine kinase – biochemical, radioactive 33P-ATP, powder samples, selectivity assay for CK1d inhibitor project, late-stage follow-up (AID 463076)
Conditions: purified FLT3, 33P-ATP Abltide filter-binding assay
Summary of the method: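 Material: kinase enzyme in a cell-free radiometric reaction; Compound: 10-point threefold dilution series from 50 µM nominal top; Detection: radiometric filter-binding readout; Buffer or medium: Hepes pH 7.5, MgCl2, DTT, 1% DMSO; Schedule: kinase reaction 120 min at room temperature; Evaluation: IC50 from signal ratio curve; Reagent: 33P-labelled ATP plus peptide substrate.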

Receptor-type tyrosine-protein kinase FLT3 (Homo sapiens), sequence (P36888 whole entry, looked up): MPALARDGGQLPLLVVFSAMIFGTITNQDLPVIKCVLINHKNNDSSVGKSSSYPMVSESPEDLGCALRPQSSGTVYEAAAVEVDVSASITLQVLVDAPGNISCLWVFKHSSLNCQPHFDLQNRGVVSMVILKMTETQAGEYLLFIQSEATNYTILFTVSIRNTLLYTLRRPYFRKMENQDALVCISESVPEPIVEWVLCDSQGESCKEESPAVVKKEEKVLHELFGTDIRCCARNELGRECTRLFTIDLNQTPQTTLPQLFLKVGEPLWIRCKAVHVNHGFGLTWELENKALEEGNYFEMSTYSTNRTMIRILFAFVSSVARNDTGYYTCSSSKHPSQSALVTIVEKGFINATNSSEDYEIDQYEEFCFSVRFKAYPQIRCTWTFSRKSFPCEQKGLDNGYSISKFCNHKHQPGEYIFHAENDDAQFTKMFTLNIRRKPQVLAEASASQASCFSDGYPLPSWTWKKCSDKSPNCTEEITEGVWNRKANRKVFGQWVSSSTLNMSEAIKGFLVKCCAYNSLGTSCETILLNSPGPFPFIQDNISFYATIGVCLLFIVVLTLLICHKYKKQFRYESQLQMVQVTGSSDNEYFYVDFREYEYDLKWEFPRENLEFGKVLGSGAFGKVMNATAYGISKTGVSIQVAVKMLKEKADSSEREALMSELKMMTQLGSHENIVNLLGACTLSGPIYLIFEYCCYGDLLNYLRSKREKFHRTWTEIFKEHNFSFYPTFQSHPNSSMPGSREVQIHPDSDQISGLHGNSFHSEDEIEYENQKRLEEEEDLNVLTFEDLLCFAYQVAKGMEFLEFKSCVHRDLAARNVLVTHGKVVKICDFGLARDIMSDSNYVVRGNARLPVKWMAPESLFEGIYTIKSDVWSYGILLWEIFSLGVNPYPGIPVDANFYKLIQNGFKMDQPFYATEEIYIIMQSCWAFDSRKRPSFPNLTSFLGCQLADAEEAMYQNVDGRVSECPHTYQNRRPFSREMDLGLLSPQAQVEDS

SMILES	pIC50	IC50
FC(F)(F)c1ccc2nc(CNc3nc(N4CCOCC4)nc4c3ncn4-c3ccsc3)[nH]c2c1	6.29	–
CCOC(=O)c1cccc2[nH]c(CNc3nc(N4CCOCC4)nc4c3ncn4-c3ccsc3)nc12	6.26	–
Cc1ccnc(NC(=O)CCCOc2cc(=O)n(C)c3ccccc23)c1	–	inactive
CC(C)n1cnc2c(NCc3nc4c([N+](=O)[O-])cccc4[nH]3)nc(N3CCOCC3)nc21	–	inactive
c1ccc2cc3[nH]c(CNc4nc(N5CCOCC5)nc5c4ncn5-c4ccsc4)nc3cc2c1	6.01	–
FC(F)(F)c1cccc2[nH]c(CNc3nc(N4CCOCC4)nc4c3ncn4-c3ccsc3)nc12	6.58	–
O=[N+]([O-])c1cccc2[nH]c(CNc3nc(N4CCOCC4)nc4c3ncn4-c3ccsc3)nc12	6.52	–
c1ccc2[nH]c(CNc3nc(N4CCOCC4)nc4c3ncn4-c3ccsc3)nc2c1	7.00	–

Continued, values first:

pIC50	IC50	SMILES
6.52	–	Clc1ccc2nc(CNc3nc(N4CCOCC4)nc4c3ncn4-c3ccsc3)[nH]c2c1
7.85	–	COc1ccc2nc(CNc3nc(N4CCOCC4)nc4c3ncn4-c3ccsc3)[nH]c2c1
7.21	–	N#Cc1ccc2nc(CNc3nc(N4CCOCC4)nc4c3ncn4-c3ccsc3)[nH]c2c1
6.62	–	O=[N+]([O-])c1ccc2nc(CNc3nc(N4CCOCC4)nc4c3ncn4-c3ccsc3)[nH]c2c1
7.10	–	Fc1ccc2nc(CNc3nc(N4CCOCC4)nc4c3ncn4-c3ccsc3)[nH]c2c1
